High-throughput results as filed in PubChem.
SUMO Mot1 rescue: yeast Mot1-301 growth rescue at high temperature, primary screen, SUMOylation pathway inhibitor project, S. cerevisiae, ATP luminescence, 38.5C. 320,000 compounds, 1% hits. S. cerevisiae Mot1-301 growth rescue; percent above DMSO median, 100 means doubled. growth rescue, % at 18.8 µM. AID 2716, 2010;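 active = every valid replicate shows activation above 250% relative to neutral control wells; inactive = the rest, any valid replicate at or below 250%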;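 also: OY570 slx delta 5 strain wells were the positive control but not used for scaling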
C2C12 statin: suppressors of statin myotoxicity in C2C12 myotubes, primary screen, cell-based, single point, plate reader. C2C12 myotubes + simvastatin, ATP luminescence, 48 h; scaled: DMSO 0, geranylgeraniol control 100. rescue of ATP level, % at 7.49 µM. 330,000 compounds, 0.78% hits. AID 602340, 2012;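 active = mean ATP rescue above about 67%, or every replicate alone reaching that limit, limit read from the data, passing the limit was not always enough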;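 also: myotubes were challenged with 10 µM simvastatin during compound exposure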
Cneo AK release: Cryptococcus neoformans cell lysis inducers, primary screen, AK release luminescence, single concentration | C. neoformans lysis, adenylate kinase release luminescence, 4 h; normalised: neutral wells 0, clomiphene wells 100 | lysis activity, % at 15 µM | 360,000 compounds, 0.2% hits;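 active = mean lysis activity across replicates of at least 80%, whatever share of replicates individually reach that level; inactive = mean lysis activity below 80%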
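Material – log-phase Cryptococcus neoformans yeast cells · Input – 5 × 10^6 yeast cells/mL · Medium – fresh YPD growth medium · Doses – single compound concentration per well · Timing – static 4 h at 37 °C with compound, 1 h detection · Detection – adenylate kinase release luminescence · Read-out – signal increase indicating cell lysis · Control set – Clomiphene as positive lysis control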
Yeast Mot1 SUMO: growth restoration of Mot1-301 yeast on galactose, dose response, SUMO pathway inhibitor project, whole organism, S. cerevisiae, ATP luminescence, cherry-picked samples; shares compounds with SUMO Mot1 rescue; S. cerevisiae Mot1-301 galactose growth, 24 h; -100 = growth of slx-deleted rescue strain; growth activity, percent, % at 42 µM; 2,300 tested, under 10 active; AID 493004, 2010;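 active = Signal drops as the depositor expects, and the fitted half-maximal dose is no more than ten times the top valid tested dose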;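 also: more negative values mean stronger growth rescue toward the control strain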
* = called active by the depositor; · = not tested or not shown; + = active, no number; [ ] = dose if it differs, or a comment. This is a sample that favours compounds with a hit; in the whole collection about 1.5% have one here.

SMILES	SUMO Mot1 rescue	C2C12 statin	Cneo AK release	Yeast Mot1 SUMO
COc1ccccc1-c1ccc([C@H]2[C@@H](C#N)N(C(=O)C3CC3)[C@H]2CO)cc1	·	-9	4	·
C[C@@H]1CN([C@@H](C)CO)C(=O)c2cc(NS(=O)(=O)c3ccccc3)ccc2O[C@@H](C)CCCCO[C@@H]1CN(C)C(=O)Nc1ccc2c(c1)OCO2	·	·	-7	·
CCOC(=O)Cn1cc(C(=O)OC)c2ccccc21	-24	5	-1	·
S=C(Nc1ccccc1Cl)N1CCCCCC1	5	·	·	·
CCN(CC)C(=O)CSc1nnc(SCc2ccc(Cl)cc2)s1	510*	6	-1	0
COc1ccc(S(=O)(=O)N(C)C[C@H]2OCCCC[C@@H](C)Oc3ccc(NS(=O)(=O)c4ccccc4)cc3C(=O)N([C@@H](C)CO)C[C@@H]2C)cc1	·	·	-4	·
COCC(=O)Nc1ccc2c(c1)[C@@H]1C[C@@H](CC(=O)O)O[C@@H](CO)[C@@H]1O2	·	-2	2	·
CO[C@@H](CN(C)C(=O)c1cnccn1)[C@@H](C)CN([C@H](C)CO)S(=O)(=O)c1ccc(C)cc1	·	-11	-1	·
COc1ccccc1CNc1ncnc2nc[nH]c12	671*	-4	-1	0
CCOC(=O)c1c(N)sc(C(=O)N2CCCCCC2)c1C	0	-19	1	·
c1ccc2c(C[C@@H]3CNCCN3CCCCC3CCCCC3)cccc2c1	402*	-4	5	-3
O=C(C[C@H]1CC[C@H]2[C@@H](COC[C@@H](O)CN2C(=O)c2cnccn2)O1)NCc1ccc(Oc2ccccc2)cc1	·	8	0	·
CCOC(=O)C1CCN(C(=O)COc2ccc(S(=O)(=O)N3CCOCC3)cc2C)CC1	718*	-9	1	0
COc1cc([C@@H]2CC=C(C(=O)O)[C@H](c3ccccc3F)N2S(=O)(=O)c2ccc(C)cc2)cc(OC)c1OC	662*	-9	-1	-1
Cc1ccc(S(=O)(=O)NCC[C@H]2CC[C@H](NC(=O)C3CCOCC3)[C@H](CO)O2)cc1	·	-4	0	·
CC(=O)N(C)C[C@H]1Oc2ncc(/C=C/c3ccccc3)cc2C(=O)N([C@@H](C)CO)C[C@H]1C	·	2	2	·
Nc1cc(C(=O)OCC(=O)N2CCOCC2)ccc1Cl	399*	-5	0	0
O=S(=O)(NCC[C@@H]1CC[C@H](NS(=O)(=O)c2ccccc2Cl)[C@H](CO)O1)c1ccc(Cl)cc1	·	26	8	·
O=c1n(-c2ccccc2)c(=O)n2n1CC(COc1ccccc1)=C1[C@@H](CCc3ccccc3)OB(O)C[C@@H]12	·	·	1	·
Cc1ccc(S(=O)(=O)N2CCCC(c3nc(-c4ccc(C)o4)no3)C2)cc1 (configuration not stated)	0	·	·	·
COc1ccc(/C=C2/SC(=O)N(NS(=O)(=O)c3ccccc3)C2=S)cc1OC	375*	46	-1	-2
COc1ccc(NC(=O)Nc2cccc3c2O[C@@H](CN(C)C(=O)Nc2ccc(OC)cc2)[C@H](C)CN([C@@H](C)CO)C3=O)cc1	·	18	-6	·
CO[C@H]1CN(C)C(=O)c2cc(NC(C)=O)ccc2OC[C@H](C)N(Cc2cccnc2)C[C@@H]1C	·	-7	0	·
CO[C@H]1CN(C)C(=O)c2cc(NC(=O)C3CCCC3)ccc2OC[C@@H](C)N(C)C[C@H]1C	·	4	-1	·
CN1C(=S)SC2CS(=O)(=O)CC21C (configuration not stated)	517*	·	-2	0[21 µM]
SMILES	SUMO Mot1 rescue	C2C12 statin	Cneo AK release	Yeast Mot1 SUMO
CO[C@@H]1CN(C)C(=O)c2ccc(NC(=O)C3CCC3)cc2OC[C@@H](C)N(C(=O)CN(C)C)C[C@@H]1C	·	-11	-4	·
COCC(=O)N(C)C[C@H]1Oc2ncc(C#CC3(O)CCCC3)cc2C(=O)N([C@@H](C)CO)C[C@H]1C	·	13	1	·
COc1cc(NC(=O)CN2CCN(CC(=O)Nc3ccccc3OC)CC2)cc(OC)c1	518*	-10	-3	1
C[C@H](CO)N1C[C@H](C)[C@@H](CN(C)C(=O)Nc2ccc(C(F)(F)F)cc2)OCCCC[C@H](C)Oc2ccc(NC(=O)C3CCCCC3)cc2C1=O	·	-2	1	·
CC(C)C#Cc1cnc2c(c1)C(=O)N([C@@H](C)CO)C[C@H](C)[C@@H](CN(C)Cc1ccc3c(c1)OCO3)O2	·	11	-1	·
COc1ccccc1NC(=O)N(C)C[C@@H]1Oc2ncc(C#CCC(C)C)cc2C(=O)N([C@@H](C)CO)C[C@H]1C	·	·	3	·
O=C(NCC[C@@H]1CC[C@@H](NS(=O)(=O)c2ccccc2)[C@H](CO)O1)c1ccc2c(c1)OCO2	·	1	1	·
O=C(Nc1ccc([N+](=O)[O-])cn1)c1ccc2c(c1)OCO2	605*	·	·	2
CN(C)C(=O)c1cccc(-c2ccc3c(c2)[C@@H]2[C@@H](CCN2C(=O)c2cccnc2)[C@@H](CO)N3)c1	·	-4	-1	·
O=C(CCl)N(Cc1cc(=O)[nH]c2ccccc12)c1ccccc1	491*	·	·	0
Cc1ccccc1S(=O)(=O)N1C[C@H](O)COC[C@H]2O[C@H](CC(=O)N3CCN(C)CC3)CC[C@@H]21	·	-7	-3	·
C[C@@H]1CCCCO[C@@H](CN(C)C(=O)Cc2ccccc2)[C@H](C)CN([C@H](C)CO)C(=O)c2cc(NS(=O)(=O)c3ccc(Cl)cc3)ccc2O1	·	·	-1	·
Cc1ccccc1S(=O)(=O)NCC[C@H]1CC[C@@H](NC(=O)C2CCOCC2)[C@H](CO)O1	·	-5	1	·
Cc1cc2ncc(C(=O)N=CN(C)C)cn2n1	498*	·	·	0
Cc1nn(C)c(C)c1-c1c(C#N)c(N)nc2c1CCCCCC2	+	·	-1	0
C[C@@H]1CN([C@@H](C)CO)C(=O)c2cccc(NC(=O)c3ccncc3)c2O[C@@H]1CN(C)Cc1ccc(-c2ccccc2)cc1	13	5	7	·
CC1CCc2sc3nc(NCc4ccco4)n4ncnc4c3c2C1 (configuration not stated)	-12	16	-3	·
C[C@H](CO)N1C[C@H](C)[C@@H](CN(C)C(=O)Nc2ccc(F)cc2)OCc2ccccc2-c2c(n(C)c3ccccc23)C1=O	·	·	-2	·
C[C@H](CO)N1C[C@H](C)[C@@H](CN(C)S(=O)(=O)c2ccccc2)Oc2ccc(NC(=O)Nc3cccc4ccccc34)cc2CC1=O	·	20	-4	·
Cc1cc(NC(=O)c2ccccc2F)n(C(C)(C)C)n1	+	·	-1	0
O=C(Cn1cnc2ccccc2c1=O)Nc1nc2ccccc2s1	3	·	·	·
C/C=C/c1cnc2c(c1)C(=O)N([C@H](C)CO)C[C@H](C)[C@H](CN(C)C(=O)Cc1ccccc1)O2	·	8	4	·
O=C(C[C@@H]1CC[C@@H]2[C@H](COC[C@@H](O)CN2Cc2cc(F)cc(F)c2)O1)Nc1nccs1	·	-6	1	·
COc1ccccc1NC(=O)NC1(C(=O)N2CCOCC2)CCCCC1	-9	14	1	·
COc1ccc2c(c1)[C@H]1[C@H](CO2)[C@H](c2ccccc2)[C@]2(C)C(=O)Nc3cc(Cl)ccc3C(=O)N12	107	-22	7	·
COc1ccc(/C=C(/C#N)S(=O)(=O)c2ccc(C)cc2)cc1	+	6	1	0[21 µM]
